The text below walks through data of ChEMBL document CHEMBL1125708, “Synthesis and antiviral activity of 5-heteroaryl-substituted 2'-deoxyuridines” (1991).

Converted amounts (≈) assume the structure as drawn. Where only a bound is given, the exact number is not on record here.

Settings in all cases: Homo sapiens
The test system of assay [1] is E6SM. As to the kind of experiment: Minimum inhibitory concentration required to reduce virus induced cytopathicity in embryonic skin muscle (E6SM) cell culture of virus HSV-1 (Mc Intyre) was measured. The class given is functional. On the technique in general: Cytopathic effects are the visible damage that an infection or toxin causes in cultured cells.
In assay [2] the test system is E6SM. As to the kind of experiment: Minimum inhibitory concentration required to reduce virus induced cytopathicity in embryonic skin muscle (E6SM) cell culture of virus HSV-1( F) was measured. The format is functional.
Assay [3] relates to E6SM. As to the kind of experiment: Minimum inhibitory concentration required to reduce virus induced cytopathicity in embryonic skin muscle (E6SM) cell culture of virus HSV-2 (196) was measured. The class given is functional.
Assay [4] has as its system E6SM. As to the kind of experiment: Minimum inhibitory concentration required to reduce virus induced cytopathicity in embryonic skin muscle (E6SM) cell culture of virus HSV-2 (G) was measured. The format is functional.
Assay [5] relates to E6SM. As to the kind of experiment: Minimum inhibitory concentration required to reduce virus induced cytopathicity in embryonic skin muscle (E6SM) cell culture of virus HSV-2 (Lyons) was measured. The format is functional.
The subject of assay [6] is E6SM. As to the kind of experiment: Minimum inhibitory concentration required to reduce virus induced cytopathicity in embryonic skin muscle (E6SM) cell culture of virus TK- HSV-1 (B2006) was measured. The format is functional.
In assay [7] the test system is E6SM. As to the kind of experiment: Minimum inhibitory concentration required to reduce virus induced cytopathicity in embryonic skin muscle (E6SM) cell culture of virus TK- HSV-1 (VMW1837) was measured. The format is functional.
Assay [8] concerns E6SM. As to the kind of experiment: (§1) Minimum inhibitory concentration required to reduce virus induced cytopathicity in embryonic skin muscle (E6SM) cell culture of virus VSV was measured. The format is functional.
The subject of assay [9] is E6SM. As to the kind of experiment: Minimum inhibitory concentration required to reduce virus induced cytopathicity in embryonic skin muscle (E6SM) cell culture of virus VV was measured. The format is functional.
In assay [10] the test system is E6SM. As to the kind of experiment: minimum inhibitory concentration required to cause a microscopically detectable change in normal cell morphology. The class given is functional. In short, it runs like this: (§2)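 Cytotoxicity was judged by microscopic inspection of uninfected cell monolayers in microtiter plates. The value is the minimum concentration causing a microscopically detectable change in normal cell morphology.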

Assay [11] relates to E6SM. As to the kind of experiment: Minimum inhibitory concentration required to reduce virus induced cytopathicity in embryonic skin muscle (E6SM) cell culture of virus HSV-1 (KOS) was measured. The class given is functional.
The subject of assay [12] is HEL. As to the kind of experiment: In vitro antiviral activity and cytotoxicity, and minimum inhibitory concentration required to reduce cell growth by 50% in HEL cell culture. The class given is functional. In short, it runs like this: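 Cytotoxicity was measured as inhibition of growth of human embryonic lung (HEL) cells seeded in 96-well microtiter plates. The value is the concentration reducing cell growth by 50%.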

For assay [13], the system named is HEL. As to the kind of experiment: Minimum concentration required to reduce virus induced plaque formation in HEL cell culture of virus TK- VZV (YS-R) was measured. The class given is functional. The procedure, abridged: (§3)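 Plaque-reduction assay in human embryonic lung (HEL) cells in 96-well microtiter plates. VZV strains were Oka and YS, plus TK-deficient 07-1 and YS-R. CMV strains were AD169 and Davis. The value is the concentration reducing virus plaque formation by 50%.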

Assay [14] concerns HEL. As to the kind of experiment: Minimum inhibitory concentration required to reduce virus induced plaque formation in HEL cell culture of virus VZS (OKA) was measured. The class given is functional. In short, it runs like this:
as §3

The test system of assay [15] is HEL. As to the kind of experiment: minimum inhibitory concentration required to reduce virus induced plaque formation in HEL cell culture of virus VZS (YS) was measured. The format is functional. In short, it runs like this: as §3
The subject of assay [16] is HEL. As to the kind of experiment: Minimum inhibitory concentration required to reduce virus induced plaque formation in HEL cell culture of virus CMV (AD169) was measured. The class given is functional. The procedure, abridged: as §3
Assay [17] concerns HEL. As to the kind of experiment: Minimum inhibitory concentration required to reduce virus induced plaque formation in HEL cell culture of virus CMV (Davis) was measured. The class given is functional. In short, it runs like this: as §3
The test system of assay [18] is HEL. As to the kind of experiment: Minimum inhibitory concentration required to reduce virus induced plaque formation in HEL cell culture of virus TK- VZV (07-1) was measured. The class given is functional. In short, it runs like this: as §3
In assay [19] the test system is E6SM. As to the kind of experiment: Minimum inhibitory concentration required to cause a microscopically detectable change in normal cell morphology. The class given is functional. The procedure, abridged: as §2
The test system of assay [20] is E6SM. As to the kind of experiment: Minimum inhibitory concentration required to reduce virus induced cytopathicity in embryonic skin muscle (E6SM) cell culture of virus HSV-2 (196) was measured. The class given is functional.
Assay [21] deals with E6SM. As to the kind of experiment: minimum inhibitory concentration required to reduce virus induced cytopathicity in embryonic skin muscle (E6SM) cell culture of virus HSV-2 (Lyons) was measured. The format is functional.
Assay [22] relates to HEL. As to the kind of experiment: Minimum inhibitory concentration required to reduce virus induced plaque formation in HEL cell culture of virus VZS (YS) was measured. The class given is functional. In short, it runs like this: as §3
The test system of assay [23] is HEL. The description is as §1. The format is functional.
For assay [24], the system named is HEL. As to the kind of experiment: Minimum inhibitory concentration required to reduce virus induced plaque formation in HEL cell culture of virus TK- VZV (YS-R) was measured. The format is functional. The procedure, abridged: as §3
Assay [25] relates to E6SM. As to the kind of experiment: Minimum inhibitory concentration required to reduce virus induced cytopathicity in embryonic skin muscle (E6SM) cell culture of virus VV was measured.

In the case of `O=c1[nH]c(=O)n([C@H]2C[C@H](O)[C@@H](CO)O2)cc1-c1cc(-c2ccccc2)no1`, the MIC in assay [1], in assay [2], in [3], in assay [4], in assay [5] and in assay [6] was above 40 µg/mL each time. The MIC in assay [7] was above 40 µg/mL; in assay [8], above 40 µg/mL; in assay [9], above 40 µg/mL; in assay [10], above 40 µg/mL; in [11], above 40 µg/mL; in [12], above 200 µg/mL. Further, the MIC in assay [13] is above 100 µg/mL; in assay [14], 38 µg/mL (≈ 102 µM); in assay [15], 73 µg/mL (≈ 197 µM); in [16] it was 25 µg/mL (≈ 67.3 µM); in [17], 25 µg/mL (≈ 67.3 µM); in assay [18], 61 µg/mL (≈ 164 µM).

In the case of `O=c1[nH]c(=O)n([C@H]2C[C@H](O)[C@@H](CO)O2)cc1-c1cc(-c2ccc(Cl)cc2)no1`, the MIC in assay [1], in [2], in assay [3], in assay [4], in assay [5] and in assay [6] was above 40 µg/mL each time. Moreover, the MIC was above 40 µg/mL in assay [7]; above 40 µg/mL in [8]; above 40 µg/mL in assay [9]; above 40 µg/mL in assay [19]; above 40 µg/mL in [11]; above 200 µg/mL in [12]. Further, the MIC is 77 µg/mL (≈ 190 µM) in assay [13]; 9 µg/mL (≈ 22.2 µM) in [14]; above 40 µg/mL in assay [15]; 7 µg/mL (≈ 17.3 µM) in [16]; 7 µg/mL (≈ 17.3 µM) in assay [17]; 22 µg/mL (≈ 54.2 µM) in assay [18].

As for `O=c1[nH]c(=O)n([C@H]2C[C@H](O)[C@@H](CO)O2)cc1-c1cc(Br)no1`, the MIC in [1] is 2 µg/mL (≈ 5.35 µM); in assay [2], 2 µg/mL (≈ 5.35 µM); in assay [20], above 400 µg/mL; in [4] it was above 200 µg/mL; in [6] it was above 400 µg/mL; in assay [7], above 400 µg/mL. The MIC in assay [8] is above 400 µg/mL; in assay [9], above 400 µg/mL; in [19], above 400 µg/mL; in assay [21] it was above 400 µg/mL; in [11], 7 µg/mL (≈ 18.7 µM); in [12] it was above 50 µg/mL. For the same compound, the MIC was above 100 µg/mL in assay [13]; 0.09 µg/mL (≈ 0.241 µM) in assay [14]; 0.24 µg/mL (≈ 0.641 µM) in [22]; above 100 µg/mL in [16]; above 100 µg/mL in [17]; above 100 µg/mL in assay [18].

As for `O=c1[nH]c(=O)n([C@H]2C[C@H](O)[C@@H](CO)O2)cc1/C=C/Br` [BRIVUDINE], the MIC in [1] is 0.07 µg/mL (≈ 0.21 µM); in assay [2], 0.07 µg/mL (≈ 0.21 µM); in assay [3], above 400 µg/mL; in assay [4], 10 µg/mL (≈ 30 µM); in [5], above 400 µg/mL; in assay [6] it was 100 µg/mL (≈ 300 µM). Further, the MIC in assay [7] was above 400 µg/mL; in assay [23], above 400 µg/mL; in [19] it was above 400 µg/mL; in [11], 0.07 µg/mL (≈ 0.21 µM); in assay [12], 200 µg/mL (≈ 600 µM); in assay [14], 0.003 µg/mL (≈ 0.00901 µM). The MIC amounted to 0.4 µg/mL (≈ 1.2 µM) in [24]; 0.003 µg/mL (≈ 0.00901 µM) in [22]; 250 µg/mL (≈ 750 µM) in assay [16]; 250 µg/mL (≈ 750 µM) in [17]; 8 µg/mL (≈ 24 µM) in [18]; 1 µg/mL (≈ 3 µM) in assay [25].
